Results taken from ChEMBL document CHEMBL3745596, “Chlorophenoxy aminoalkyl derivatives as histamine H(3)R ligands and antiseizure agents” (Bioorg Med Chem, 2016).
The source made the active and inactive calls.

Columns and labels:
Mus musculus [1] = test: Anticonvulsant activity in CF1 albino mouse assessed as protection against maximal electroshock-induced seizure at 30 mg/kg, ip after 4 hrs; assay type: functional, organism-based
Method in brief: (§1)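 Male CF-1 mice dosed ip as suspension in 0.5% methylcellulose. Corneal electrodes deliver 60 Hz alternating current, 50 mA for […], after a drop of 0.5% tetracaine HCl in 0.9% NaCl per eye. Protection means abolition of hindlimb tonic extension; scored as protected/tested, or ED50 with 95% confidence interval.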

Mus musculus [2] = test: Anticonvulsant activity in CF1 albino mouse assessed as protection against subcutaneous pentetrazole-induced seizure at 30 mg/kg, ip after 0.5 hrs; assay type: functional, organism-based
Method in brief: (§2)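 Male CF-1 mice, ip in 0.5% methylcellulose; pentetrazole at CD97 (85 mg/kg) injected subcutaneously in a loose fold of neck skin. Observed 30 min; absence of even a threshold seizure (single clonic spasm lasting at least 5 s) counted as protection. Scored protected/tested, or ED50.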

Mus musculus [3] = test: Anticonvulsant activity in CF1 albino mouse assessed as protection against maximal electroshock-induced seizure at 30 mg/kg, ip after 0.5 hrs; assay type: functional, organism-based; method in brief: as §1
Mus musculus [4] = test: Neurotoxicity in CF1 albino mouse at 30 mg/kg, ip after 0.5 hrs by rotarod test; assay type: toxicity, organism-based; conditions: in vivo
Method in brief: (§3)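 Rotarod neurotoxicity in male albino CF-1 mice dosed ip with compound suspended in 0.5% methylcellulose. Animal placed on a 1 inch diameter knurled plastic rod rotating at 6 rpm. Neurotoxicity scored when the animal falls off three times within 1 min. Readout is number of animals toxic/number tested at the stated time after dosing. TD50 with 95% confidence interval from the quantitative study.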

[5] = Antiproliferative activity against human IMR32 cells assessed as cell viability after 48 hrs by formazan EZ4U dye based assay; conditions: IMR-32, 48 h
Method in brief: (§4)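 HEK-293 (1.5 × 10⁴/well) or IMR-32 (2 × 10⁴/well) cells in DMEM with 10% FBS, 37 °C, 5% CO₂, grown 24 h to about 60% confluence; compounds 0.01–250 µM final, DMSO at most 1%, 48 h.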

Mus musculus [6] = test: Anticonvulsant activity in CF1 albino mouse assessed as protection against maximal electroshock-induced seizure at 100 mg/kg, ip after 0.5 hrs; assay type: functional, organism-based; method in brief: as §1
Rattus norvegicus = test: Anticonvulsant activity in Sprague-Dawley rat assessed as protection against maximal electroshock-induced seizure at 30 mg/kg, po; assay type: functional
Mus musculus [7] = test: Anticonvulsant activity in CF1 albino mouse assessed as protection against subcutaneous pentetrazole-induced seizure at 30 mg/kg, ip after 4 hrs; assay type: functional, organism-based; method in brief: as §2
Mus musculus [8] = test: Neurotoxicity in CF1 albino mouse at 3 mg/kg, ip after 0.5 hrs by rotarod test; assay type: toxicity, organism-based; conditions: in vivo; method in brief: as §3
Mus musculus [9] = test: Neurotoxicity in CF1 albino mouse at 30 mg/kg, ip after 4 hrs by rotarod test; assay type: toxicity, organism-based; conditions: in vivo; method in brief: as §3
Mus musculus [10] = test: Neurotoxicity in CF1 albino mouse at 10 mg/kg, ip after 0.5 hrs by rotarod test; assay type: toxicity, organism-based; conditions: in vivo
Method in brief: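 Rotarod neurotoxicity in male CF-1 mice dosed ip as 0.5% methylcellulose suspension: mouse placed on 1 inch knurled rod rotating at 6 rpm; toxicity when the animal falls off three times within 1 min, with other signs noted. Scored as toxic/tested at 0.5 h and 4 h.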

Mus musculus [11] = test: Anticonvulsant activity in CF1 albino mouse assessed as protection against maximal electroshock-induced seizure at 3 mg/kg, ip after 0.5 hrs; assay type: functional, organism-based; method in brief: as §1
Liver microsome = test: Drug metabolism in human liver microsomes after 2 hrs by UPLC-MS/MS analysis; assay type: ADME
Method in brief: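 Pooled adult male and female human liver microsomes 1 mg/mL in 0.1 M Tris–HCl pH 7.4 with NADPH regeneration system; started after 5 min preincubation at 37 °C, incubated 2 h at 37 °C, stopped with cold methanol, centrifuged, supernatant analysed by UPLC with ESI tandem quadrupole MS.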

Mus musculus [12] = test: Neurotoxicity in CF1 albino mouse assessed as unable to grasp rotarod and death at 100 mg/kg, ip after 0.5 hrs by rotarod test; assay type: toxicity, organism-based; conditions: in vivo
Method in brief: (§5)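 Male albino CF-1 mice dosed ip with compound suspended in 0.5% methylcellulose, then placed on a 1-inch knurled plastic rod turning at 6 rpm. A fall three times within 1 min counted as neurotoxicity. Observations were made at 0.5 h and 4 h after dosing. Result given as animals showing toxicity per animals tested, with the kind of toxicity recorded.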

Histamine H3 receptor [13] = target: T1, Histamine H3 receptor (Homo sapiens, UniProt Q9Y5N1); test: Antagonist activity at human recombinant histamine H3 receptor expressed in HEK293 cells assessed as inhibition of forskolin/(R)(-)-alpha-methylhistamine-induced cAMP accumulation after 1 hr by TR-FRET immunoassay; assay type: functional, cell-based
T1 sequence (Q9Y5N1 whole entry): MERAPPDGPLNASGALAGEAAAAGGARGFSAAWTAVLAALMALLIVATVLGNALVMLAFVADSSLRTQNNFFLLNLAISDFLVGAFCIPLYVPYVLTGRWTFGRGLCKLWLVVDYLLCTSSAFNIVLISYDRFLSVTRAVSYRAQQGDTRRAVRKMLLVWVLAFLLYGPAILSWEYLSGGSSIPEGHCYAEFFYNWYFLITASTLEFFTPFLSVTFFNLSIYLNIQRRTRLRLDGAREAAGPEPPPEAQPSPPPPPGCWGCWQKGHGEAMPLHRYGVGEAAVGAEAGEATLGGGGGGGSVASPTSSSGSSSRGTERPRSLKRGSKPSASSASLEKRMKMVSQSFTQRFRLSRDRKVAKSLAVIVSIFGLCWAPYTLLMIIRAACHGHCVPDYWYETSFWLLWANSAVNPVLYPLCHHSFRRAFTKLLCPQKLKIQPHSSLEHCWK
Method in brief: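 HEK293 cells stably expressing hH3R, stimulated 30 min at room temperature with (R)(-)-α-methylhistamine (15 nM), forskolin and antagonist (0.1 nM–10 µM range) added together. cAMP read by TR-FRET (Eu-cAMP tracer, ULight anti-cAMP antibody, 1 h), converted via cAMP standard curve to % maximal response. Sigmoidal dose–response fit; mean of three experiments, each in triplicate.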

Mus musculus [14] = test: Anticonvulsant activity in CF1 albino mouse assessed as protection against maximal electroshock-induced seizure at 10 mg/kg, ip after 0.5 hrs; assay type: functional, organism-based; method in brief: as §1
Cytochrome P450 3A4 = Cytochrome P450 3A4 (Homo sapiens, UniProt P08684); test: Inhibition of CYP3A4 (unknown origin) up to 10 uM; assay type: ADME
Sequence of Cytochrome P450 3A4 (P08684 whole entry): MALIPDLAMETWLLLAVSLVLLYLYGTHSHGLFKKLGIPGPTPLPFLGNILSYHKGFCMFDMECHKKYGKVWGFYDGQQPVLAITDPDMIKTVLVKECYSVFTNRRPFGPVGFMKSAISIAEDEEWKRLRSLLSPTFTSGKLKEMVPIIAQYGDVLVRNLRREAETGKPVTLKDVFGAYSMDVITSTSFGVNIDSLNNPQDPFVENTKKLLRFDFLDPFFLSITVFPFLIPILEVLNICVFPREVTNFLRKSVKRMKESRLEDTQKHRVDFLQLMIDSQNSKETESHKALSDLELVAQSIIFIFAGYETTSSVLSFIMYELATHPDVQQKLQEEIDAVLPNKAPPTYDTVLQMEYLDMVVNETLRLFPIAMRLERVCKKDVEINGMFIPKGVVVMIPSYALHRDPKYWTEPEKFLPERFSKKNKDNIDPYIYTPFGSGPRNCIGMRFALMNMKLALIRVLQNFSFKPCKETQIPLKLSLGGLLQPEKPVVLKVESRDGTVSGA

Mus musculus [15] = test: Neurotoxicity in CF1 albino mouse assessed as death at 300 mg/kg, ip after 0.5 hrs by rotarod test; assay type: toxicity, organism-based; conditions: in vivo; method in brief: as §5
HEK293 = test: Antiproliferative activity against human HEK293 cells assessed as cell viability after 48 hrs by formazan EZ4U dye based assay; conditions: HEK293, 48 h; method in brief: as §4
Mus musculus [16] = test: Anticonvulsant activity in CF1 albino mouse assessed as protection against maximal electroshock-induced seizure at 100 mg/kg, ip after 4 hrs; assay type: functional, organism-based; method in brief: as §1
Mus musculus [17] = test: Neurotoxicity in CF1 albino mouse at 100 mg/kg, ip after 4 hrs by rotarod test; assay type: toxicity, organism-based; conditions: in vivo; method in brief: as §3
Mus musculus [18] = test: Neurotoxicity in CF1 albino mouse at 300 mg/kg, ip after 4 hrs by rotarod test; assay type: toxicity, organism-based; conditions: in vivo; method in brief: as §3
Histamine H3 receptor [19] = target: T1, Histamine H3 receptor; test: Displacement of [3H]-Nalpha-methylhistamine from human recombinant histamine H3 receptor expressed in HEK293 cells after 90 mins; assay type: cell-based

Compound: Clc1ccc(OCCCCCCCN2CCCCC2)cc1.O=C(O)C(=O)O
- Activity (Mus musculus [1]): inactive
- Activity (Mus musculus [2]): inactive
- Activity (Mus musculus [3]): Active
- Activity (Mus musculus [4]): Non-toxic
- IC50 [5]: 15.5 µM
- Activity (Mus musculus [6]): Active
- Activity (Rattus norvegicus): 25%
- Activity (Mus musculus [7]): inactive
- Activity (Mus musculus [8]): Non-toxic
- Activity (Mus musculus [9]): Non-toxic
- Activity (Mus musculus [10]): Non-toxic
- Activity (Mus musculus [11]): inactive
- Drug metabolism (Liver microsome): metabolite_detected
- Activity (Mus musculus [12]): Toxic
- EC50 (Histamine H3 receptor [13]): 0.075 µM
- Activity (Mus musculus [14]): inactive
- inhibition (INH) (Cytochrome P450 3A4): Not Active
- Activity (Mus musculus [15]): Toxic
- IC50 (HEK293): 33.6 µM
- Activity (Mus musculus [16]): Active
- Activity (Mus musculus [17]): Non-toxic
- Activity (Mus musculus [18]): Non-toxic
- Ki (Histamine H3 receptor [19]): 0.128 µM
